High-throughput results (PubChem BioAssay)
Mac1 fbg inh: blocks human CD11b/CD18 adhesion to fibrinogen; P05107+P11215; K562 CD11b/CD18 adhesion to fibrinogen, ATPlite luminescence; Mn2+ added to activate the integrin; inhibition, % at 10 µM; 93,000 compounds, 0.54% hits;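 active means primary inhibition of 50% or more at 10 µM, then 40% or more on retest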
Target sequence (P05107 whole entry, looked up, other chains not shown): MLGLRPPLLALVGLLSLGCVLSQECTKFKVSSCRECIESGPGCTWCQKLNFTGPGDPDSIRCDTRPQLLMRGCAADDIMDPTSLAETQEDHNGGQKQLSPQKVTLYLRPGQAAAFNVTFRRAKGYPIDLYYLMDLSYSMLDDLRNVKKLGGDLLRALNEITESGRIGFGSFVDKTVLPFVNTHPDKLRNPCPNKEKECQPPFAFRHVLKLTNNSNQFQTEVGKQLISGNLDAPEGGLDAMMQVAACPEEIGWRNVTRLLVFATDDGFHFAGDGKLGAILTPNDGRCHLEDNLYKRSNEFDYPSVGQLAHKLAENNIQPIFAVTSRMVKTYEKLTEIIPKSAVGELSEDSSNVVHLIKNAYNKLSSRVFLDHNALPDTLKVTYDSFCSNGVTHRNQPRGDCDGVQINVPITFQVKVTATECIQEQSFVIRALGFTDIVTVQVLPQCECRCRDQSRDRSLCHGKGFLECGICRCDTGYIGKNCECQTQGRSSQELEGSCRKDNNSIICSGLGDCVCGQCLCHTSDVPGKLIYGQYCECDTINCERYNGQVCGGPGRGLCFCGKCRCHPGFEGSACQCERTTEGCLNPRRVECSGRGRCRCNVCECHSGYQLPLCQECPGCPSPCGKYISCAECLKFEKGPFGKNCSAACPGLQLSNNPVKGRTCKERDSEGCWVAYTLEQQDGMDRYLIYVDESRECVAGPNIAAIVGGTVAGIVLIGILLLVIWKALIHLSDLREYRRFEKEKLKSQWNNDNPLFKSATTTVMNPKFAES
CD11b adhes enh: increases human CD11b/CD18 adhesion to fibrinogen; 93,000 compounds, 0.07% hits; AID 1499; activation, % at 10 µM; P05107+P11215; K562 CD11b/CD18 adhesion to fibrinogen, ATPlite luminescence;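 active means 10 µM primary screen giving 50% or more activity, confirmed by 40% or more on retest at that dose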
Smad3 FoxH1 inh: inhibitors of human Smad3 transcription factor binding | inhibition, % at 25 µM | 88,000 compounds, 0.29% hits | P84022 | TR-FRET Smad3/Dy647-FoxH1 peptide binding, europium anti-His | AID 630;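 active means compounds that reduce the energy-transfer binding signal between the protein and its labelled peptide by more than half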;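 further: 0% = Smad3 plus labelled peptide maximal FRET and 100% = peptide-only background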
Rev-RRE block: HIV Rev-RRE protein-RNA interaction inhibition; 97,000 compounds, 0.79% hits; AID 704; inhibition, % at 8 µM; Rev peptide-RRE RNA binding, FRET; P05866;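 active means inhibition above the screen-wide mean plus 3 SD, cut at about 35% in these data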;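 further: 0% = median DMSO wells and 100% = median Neomycin B control wells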
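Assay system: Rev peptide and RRE RNA, both fluorescently labelled; times: 5 min preincubation and 15 min binding, 25 °C; detection: FRET, ex 480 nm, em 540 and 671 nm; read-out basis: % inhibition from 671/540 nm acceptor-to-donor ratio, scaled between controls; benchmarks: DMSO low control, neomycin B high control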
Phagocyt inh: macrophage phagocytosis inhibition; 110,000 compounds, 0.07% hits; J774A.1 macrophage IgG-bead phagocytosis, imaging; inhibition, % at 5 µM; AID 1029;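 active means inhibition above the mean of the plate negative controls plus 5 SD, cut at about 13% in these data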;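 further: phagocytic index as fraction of beads internalized from green versus red external bead signal; plate controls were DMSO negative control for no effect and cytochalasin-D positive control for full effect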
EphB4 antag: EphB4-ephrin-B2 interaction antagonism; P54760; 97,000 compounds, 0.15% hits; EphB4 LBD / TNYL-RAW-Alexa532 peptide, fluorescence polarization; inhibition, % at 7 µM;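 active means inhibition above the screen-wide mean inhibition plus 3 SD, cut at about 15% in these data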;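 further: 0% = DMSO wells and 100% = excess unlabeled TNYL-RAW peptide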
Starred values were filed as active, the others as inactive; x = no result shown; + = active, no number; [ ] = remark or other dose. This is a sample that favours compounds with a hit; in the whole collection about 1.3% have one here.

SMILES	Mac1 fbg inh	CD11b adhes enh	Smad3 FoxH1 inh	Rev-RRE block	Phagocyt inh	EphB4 antag
Nc1nnc(SCC(=O)c2ccccc2)s1	-9	1	3	5	-1	-2
CCOC(=O)C1=C(CSc2nc(-c3ccccc3)ccc2C#N)OC(N)=C(C#N)C1c1cccnc1 (centres undefined)	-6	0	1	37*	-1	5
Cc1ncc(CO)c(/C=N/N=C/c2ccccc2O)c1O	-5	25	x	x	-8	x
COC(=O)CSc1nc(C)cc(C(F)(F)F)c1C#N	x	x	16	11	x	15
Cc1nnc(SCC(=O)NCCc2ccccc2)[nH]c1=O	x	x	-8	11	x	-3
CCCCn1nc(C(=O)Oc2ccc3c(C)cc(=O)oc3c2)c2ccccc2c1=O	12	4	x	x	2	x
O=C(c1cc2c(=O)oc3ccccc3c2s1)N1CCN(c2ncccn2)CC1	x	x	-1	x	x	x
Cc1cc(Cl)c(S(=O)(=O)N2CCN(c3ccc(F)cc3)CC2)cc1OCC(=O)NC1CCCCC1	94*	-6	3	-1	1	-1
Cc1ccc(-c2nc(CSCC(=O)N3CCN(c4ccccn4)CC3)c(C)o2)cc1	88*	-14	6	6	x	2
O=c1cc(Cl)[nH]c(=O)n1CCNc1ncc(C(F)(F)F)cc1Cl	22	-6	x	52*	-1	2
O=C(CSc1nnnn1Cc1ccccc1)Nc1ccc2c(c1)OCO2	-6	-1	-2	-5	1	18*
CC1=N[C@@](C)(COC(=O)[C@]2(C)N[C@](C)(CO)CO2)COC1=O	x	x	-1	x	x	x
Cn1c(=O)oc2cc(S(=O)(=O)N3CCN(C(=O)c4ccco4)CC3)ccc21	x	x	0	41*	x	-2
CCC(=O)Nc1cc(C)c(NC(=O)CCc2ccccc2)cn1	8	-1	-1	38*	-2	0
COc1ccc(Cl)cc1CN1CCN(c2nc(C)cc(C)c2C#N)CC1	-29	12	1	40*	1	-1
CCCCCCn1ccc(=N)cc1	56*	-5	-9	6	-1	-1
Cn1c(=O)c(C(=O)c2ccccc2)nc2ccccc21	4	-1	8	-2	-1	0
O=C1NC(=S)SC1=C1CCCCCC1	59*	-3	6	3	x	-7
CC(=O)NC1=C(OS(=O)(=O)c2ccc(C)cc2)CN(C)C1=O	x	x	14	x	x	x
COc1ccc(-c2ccc3c(N)c(C(=O)c4ccc(OC)c(OC)c4)sc3n2)cc1	13	19	x	85*[fluorescence artefact?]	0	5
COc1cc(C(=O)N2CCN(c3ncnc4sc(C)c(C)c34)CC2)cc(OC)c1OC	60*	-12	-5	0	2	-5
CCn1c(CSc2nnc(-c3cccnc3)n2-c2ccccc2C)nc2cc(C(=O)O)ccc21	22	9	9	-16	1	30*[fluorescence artefact?]
C/C(=N\O)c1cccc[n+]1Cc1ccccc1	x	x	-5	x	x	x
O=C(O)C(Cc1cccs1)C(=O)O	x	x	10	x	x	x
CC1=NN(C(=O)c2csc(C)c2)C(O)(C(F)(F)F)C1 (centres undefined)	-11	3	x	3	-2	-3
SMILES	Mac1 fbg inh	CD11b adhes enh	Smad3 FoxH1 inh	Rev-RRE block	Phagocyt inh	EphB4 antag
O=C(CSc1nnnn1C1CC2CCC1C2)Nc1ccnc2ccccc12 (centres undefined)	100*	-13	11	x	-1	x
CN(C)c1ccc(N/C=C/C(=O)c2ccco2)cc1	27	4	-2	27	179*	7
COc1cccc(-c2cc(C(F)(F)F)nc(N3CCC(C)CC3)n2)c1	x	x	5	41*	x	1
COc1ccc(S(=O)(=O)Nc2ccc(NC(C)=O)cc2)cc1	0	-2	19	0	x	-1
Cc1oc2c(c1C(=O)c1ccccc1)C(=O)C(=O)c1ccccc1-2	x	x	27	4	x	5
CCN1C(=O)/C(=C/C=C2/Sc3ccc4ccccc4c3N2CCO)SC1=S	x	x	x	x	123*[fluoresces]	x
Cc1cc(C)n(CCc2nc3c4ccccc4n(CC(=O)Nc4ccc(Cl)cc4F)c(=O)n3n2)n1	x	x	8	x	x	x
N[C@@H](Cc1cc(I)c(O)c(I)c1)C(=O)O	x	x	-20	x	x	x
